# Test results taken from ChEMBL document CHEMBL3779840, “Discovery of 2-((3-Amino-4-methylphenyl)amino)-N-(2-methyl-5-(3-(trifluoromethyl)benzamido)phenyl)-4-(methylamino)pyrimidine-5-carboxamide (CHMFL-ABL-053) as a Potent, Selective, and Orally Available BCR-ABL/SRC/p38 Kinase Inhibitor for Chronic Myeloid Leukemia” (J Med Chem, 2016).
# The source made the active and inactive calls. The rule behind the calls is not given here.
# Columns and labels:
# [1] = biological target: T1, Proto-oncogene tyrosine-protein kinase Src (Homo sapiens, UniProt P12931); experiment: Inhibition of full length recombinant human C-terminal His-tagged SRC expressed in Baculovirus expression system
# T1 sequence (P12931 2-536 limits assumed): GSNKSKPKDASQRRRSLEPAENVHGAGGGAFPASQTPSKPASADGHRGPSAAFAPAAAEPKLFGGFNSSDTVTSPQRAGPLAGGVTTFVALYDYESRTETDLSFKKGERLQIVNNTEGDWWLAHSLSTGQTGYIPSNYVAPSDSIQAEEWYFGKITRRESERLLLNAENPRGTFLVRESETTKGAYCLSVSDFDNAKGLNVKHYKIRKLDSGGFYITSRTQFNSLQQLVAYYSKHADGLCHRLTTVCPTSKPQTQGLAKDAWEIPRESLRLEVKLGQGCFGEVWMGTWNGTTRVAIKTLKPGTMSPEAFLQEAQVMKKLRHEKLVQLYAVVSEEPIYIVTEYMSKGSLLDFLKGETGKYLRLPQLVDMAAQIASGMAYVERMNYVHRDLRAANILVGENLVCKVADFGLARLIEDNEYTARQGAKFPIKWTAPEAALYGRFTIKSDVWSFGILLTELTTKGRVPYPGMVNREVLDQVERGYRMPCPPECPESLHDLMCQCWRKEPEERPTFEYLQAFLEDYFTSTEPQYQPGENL
# Method in brief: (§1)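 IC50 values were determined with the Invitrogen SelectScreen biochemical kinase assay.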
# [2] = biological target: T2, Epithelial discoidin domain-containing receptor 1 (Homo sapiens, UniProt Q08345); experiment: Inhibition of partial length human wild type DDR1 expressed in bacterial expression system assessed as residual activity at 1 uM relative to control
# T2 sequence (Q08345 whole entry, the tested form may be a part): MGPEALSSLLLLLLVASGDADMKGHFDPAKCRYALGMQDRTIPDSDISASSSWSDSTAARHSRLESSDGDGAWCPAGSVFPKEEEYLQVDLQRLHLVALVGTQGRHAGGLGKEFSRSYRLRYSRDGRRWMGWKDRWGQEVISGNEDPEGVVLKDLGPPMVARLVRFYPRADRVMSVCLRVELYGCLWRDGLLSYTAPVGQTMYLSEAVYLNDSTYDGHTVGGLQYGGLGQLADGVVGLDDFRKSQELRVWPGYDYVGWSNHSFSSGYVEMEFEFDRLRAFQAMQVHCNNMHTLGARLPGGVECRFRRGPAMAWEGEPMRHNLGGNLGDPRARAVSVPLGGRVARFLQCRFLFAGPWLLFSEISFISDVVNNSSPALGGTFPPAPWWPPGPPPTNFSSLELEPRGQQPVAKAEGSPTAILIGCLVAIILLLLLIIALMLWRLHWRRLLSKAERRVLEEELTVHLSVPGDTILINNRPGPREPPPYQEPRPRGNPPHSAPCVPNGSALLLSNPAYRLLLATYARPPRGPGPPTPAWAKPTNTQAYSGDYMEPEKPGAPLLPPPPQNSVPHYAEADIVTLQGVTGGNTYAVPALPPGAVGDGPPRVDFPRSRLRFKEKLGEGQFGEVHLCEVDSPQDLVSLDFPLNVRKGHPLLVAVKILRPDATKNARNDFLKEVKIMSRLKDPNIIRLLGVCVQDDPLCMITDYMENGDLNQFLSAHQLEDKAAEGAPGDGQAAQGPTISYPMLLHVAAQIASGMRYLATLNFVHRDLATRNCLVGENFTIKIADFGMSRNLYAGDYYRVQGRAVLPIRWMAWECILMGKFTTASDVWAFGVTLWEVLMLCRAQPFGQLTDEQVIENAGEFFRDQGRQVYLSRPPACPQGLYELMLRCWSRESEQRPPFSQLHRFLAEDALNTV
# K562 [3] = experiment: Antitumor activity against human K562 cells xenografted in nu/nu mouse assessed as reduction in tumor growth administered through oral gavage after 16 days of continuous administration; type: functional
# Method in brief: (§2)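 Female nu/nu mice bore established K562 xenografts and received daily oral dosing at 25.0 or 50.0 mg/kg/d, or vehicle, starting when tumors reached 200 to 400 mm3, for 16 days. Groups had 5 animals; data are mean ± SEM. Tumor size and body weight were normalized to initial values, and final tumor weight was recorded. Tumor tissue was stained with HE, Ki-67 and TUNEL.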
# [4] = Half life in Sprague-Dawley rat at 10 mg/kg, po; type: ADME, organism-based; settings: in vivo
# [5] = biological target: T1, Proto-oncogene tyrosine-protein kinase Src; settings: BaF3
# [6] = Cmax in Sprague-Dawley rat at 1 mg/kg, iv; type: ADME, organism-based; parameters: dose 1 mg/kg, route intravenous; settings: in vivo
# MEG-01 [7] = experiment: Induction of apoptosis in human MEG01 cells assessed as increase in cleaved caspase3 level at 100 nM after 48 hrs by immunoblotting method; type: functional, cell-based
# [8] = biological target: Ephrin type-A receptor 8 (Homo sapiens) (UniProt P29322); experiment: Inhibition of partial length human wild type EPHA8 expressed in bacterial expression system assessed as residual activity at 1 uM relative to control
# [9] = Oral bioavailability in Sprague-Dawley rat at 10 mg/kg; type: ADME, organism-based; settings: in vivo
# K562 [10] = experiment: Induction of apoptosis in human K562 cells xenografted in nu/nu mouse at 25 and 50 mg/kg/day, qd administered through oral gavage measured after 16 days by TUNEL staining-based assay; type: functional, organism-based; method in brief: as §2
# [11] = AUC(0 to infinity) in Sprague-Dawley rat at 10 mg/kg, po; type: ADME, organism-based; parameters: dose 10 mg/kg, time infinity, route oral; settings: in vivo
# [12] = biological target: Tyrosine-protein kinase HCK (Homo sapiens) (UniProt P08631); settings: BaF3
# [13] = Antiproliferative activity against human MOLM14 cells assessed as cell viability after 72 hrs by CellTiter-Glo or CCK-8 assay; type: functional; settings: MOLM-14, 72 h
# [14] = Mean residence time (0 to infinity) in Sprague-Dawley rat at 1 mg/kg, iv; type: ADME, organism-based; settings: in vivo
# [15] = biological target: T1, Proto-oncogene tyrosine-protein kinase Src; experiment: Inhibition of SRC phosphorylation in human K562 cells at 0.01 to 3 uM after 1 hr by immunoblotting method; type: cell-based
# Method in brief: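 Cells were treated for 1 h at the indicated concentrations. Whole-cell lysates were then analysed by Western blot for phosphorylation of signalling proteins in the BCR-ABL pathway.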
# [16] = biological target: T2, Epithelial discoidin domain-containing receptor 1; experiment: Inhibition of GST-tagged human DDR1 (440 to 876 residues) expressed in Baculovirus expression system
# [17] = biological target: T3, Mitogen-activated protein kinase 14 (Homo sapiens, UniProt Q16539); experiment: Inhibition of P38-alpha phosphorylation in human MEG01 cells at 0.01 to 3 uM after 1 hr by immunoblotting method; type: cell-based; settings: MEG-01
# T3 sequence (Q16539 whole entry): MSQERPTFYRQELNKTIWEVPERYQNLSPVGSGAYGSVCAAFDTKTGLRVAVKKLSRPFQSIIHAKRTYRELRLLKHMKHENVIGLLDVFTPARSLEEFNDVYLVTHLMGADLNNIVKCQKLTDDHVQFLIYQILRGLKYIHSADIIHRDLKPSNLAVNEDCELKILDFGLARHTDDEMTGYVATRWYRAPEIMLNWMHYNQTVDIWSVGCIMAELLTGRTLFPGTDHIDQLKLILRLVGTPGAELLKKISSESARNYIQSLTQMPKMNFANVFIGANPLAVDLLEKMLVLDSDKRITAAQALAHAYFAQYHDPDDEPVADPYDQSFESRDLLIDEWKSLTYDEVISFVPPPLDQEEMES
# Method in brief: (§3)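 KU812, K562 and MEG-01 cells were exposed to compound at the indicated concentrations for 1 h. Whole-cell lysates were then analysed by Western blot for phosphorylated signaling proteins.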
# [18] = biological target: T3, Mitogen-activated protein kinase 14; experiment: Inhibition of full length human wild type p38-alpha expressed in bacterial expression system assessed as residual activity at 1 uM relative to control
# [19] = biological target: Discoidin domain-containing receptor 2 (Homo sapiens, UniProt Q16832); experiment: Inhibition of recombinant human GST-tagged DDR2 expressed in Baculovirus expression system; method in brief: as §1
# [20] = tested on: Mast/stem cell growth factor receptor Kit (Homo sapiens), P10721 [V559D]; experiment: Inhibition of partial length human KIT V559D mutant expressed in bacterial expression system assessed as residual activity at 1 uM relative to control
# Mast/stem cell growth factor receptor Kit (Homo sapiens), P10721 [V559D], sequence (P10721 whole entry V559D): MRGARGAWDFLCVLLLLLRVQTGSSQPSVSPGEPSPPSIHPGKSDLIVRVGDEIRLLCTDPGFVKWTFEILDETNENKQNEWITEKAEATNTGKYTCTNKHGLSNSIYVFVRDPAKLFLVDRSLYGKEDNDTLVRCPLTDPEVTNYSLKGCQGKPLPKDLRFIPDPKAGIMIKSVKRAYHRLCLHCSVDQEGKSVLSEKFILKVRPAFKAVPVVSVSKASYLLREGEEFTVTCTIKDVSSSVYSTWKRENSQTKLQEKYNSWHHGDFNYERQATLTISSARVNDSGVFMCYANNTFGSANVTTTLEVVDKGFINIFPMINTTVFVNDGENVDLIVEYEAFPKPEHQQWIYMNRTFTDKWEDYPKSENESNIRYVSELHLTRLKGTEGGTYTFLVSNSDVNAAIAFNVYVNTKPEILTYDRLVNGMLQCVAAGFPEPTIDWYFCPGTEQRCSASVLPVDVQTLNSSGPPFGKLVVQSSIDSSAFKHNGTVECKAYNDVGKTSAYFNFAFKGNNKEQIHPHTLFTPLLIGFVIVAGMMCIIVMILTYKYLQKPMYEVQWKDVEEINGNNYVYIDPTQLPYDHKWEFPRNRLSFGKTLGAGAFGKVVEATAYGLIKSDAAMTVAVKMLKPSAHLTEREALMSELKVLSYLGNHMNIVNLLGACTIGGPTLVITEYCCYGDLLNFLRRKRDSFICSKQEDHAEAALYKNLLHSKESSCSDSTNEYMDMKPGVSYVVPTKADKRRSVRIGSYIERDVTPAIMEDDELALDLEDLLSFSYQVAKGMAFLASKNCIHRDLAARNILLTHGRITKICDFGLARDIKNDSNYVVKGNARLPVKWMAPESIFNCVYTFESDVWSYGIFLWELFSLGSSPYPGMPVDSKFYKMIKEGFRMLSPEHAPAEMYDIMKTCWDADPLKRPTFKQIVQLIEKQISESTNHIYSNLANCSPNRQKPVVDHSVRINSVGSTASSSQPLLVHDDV
# [21] = Cmax in Sprague-Dawley rat at 10 mg/kg, po; type: ADME, organism-based; parameters: dose 10 mg/kg, route oral; settings: in vivo
# [22] = biological target: Transcription factor ETV6/Tyrosine-protein kinase ABL1 (Homo sapiens) (UniProt P00519+P41212); settings: BaF3
# Transcription factor ETV6/Tyrosine-protein kinase ABL1 (Homo sapiens), sequence (P00519 whole entry, looked up): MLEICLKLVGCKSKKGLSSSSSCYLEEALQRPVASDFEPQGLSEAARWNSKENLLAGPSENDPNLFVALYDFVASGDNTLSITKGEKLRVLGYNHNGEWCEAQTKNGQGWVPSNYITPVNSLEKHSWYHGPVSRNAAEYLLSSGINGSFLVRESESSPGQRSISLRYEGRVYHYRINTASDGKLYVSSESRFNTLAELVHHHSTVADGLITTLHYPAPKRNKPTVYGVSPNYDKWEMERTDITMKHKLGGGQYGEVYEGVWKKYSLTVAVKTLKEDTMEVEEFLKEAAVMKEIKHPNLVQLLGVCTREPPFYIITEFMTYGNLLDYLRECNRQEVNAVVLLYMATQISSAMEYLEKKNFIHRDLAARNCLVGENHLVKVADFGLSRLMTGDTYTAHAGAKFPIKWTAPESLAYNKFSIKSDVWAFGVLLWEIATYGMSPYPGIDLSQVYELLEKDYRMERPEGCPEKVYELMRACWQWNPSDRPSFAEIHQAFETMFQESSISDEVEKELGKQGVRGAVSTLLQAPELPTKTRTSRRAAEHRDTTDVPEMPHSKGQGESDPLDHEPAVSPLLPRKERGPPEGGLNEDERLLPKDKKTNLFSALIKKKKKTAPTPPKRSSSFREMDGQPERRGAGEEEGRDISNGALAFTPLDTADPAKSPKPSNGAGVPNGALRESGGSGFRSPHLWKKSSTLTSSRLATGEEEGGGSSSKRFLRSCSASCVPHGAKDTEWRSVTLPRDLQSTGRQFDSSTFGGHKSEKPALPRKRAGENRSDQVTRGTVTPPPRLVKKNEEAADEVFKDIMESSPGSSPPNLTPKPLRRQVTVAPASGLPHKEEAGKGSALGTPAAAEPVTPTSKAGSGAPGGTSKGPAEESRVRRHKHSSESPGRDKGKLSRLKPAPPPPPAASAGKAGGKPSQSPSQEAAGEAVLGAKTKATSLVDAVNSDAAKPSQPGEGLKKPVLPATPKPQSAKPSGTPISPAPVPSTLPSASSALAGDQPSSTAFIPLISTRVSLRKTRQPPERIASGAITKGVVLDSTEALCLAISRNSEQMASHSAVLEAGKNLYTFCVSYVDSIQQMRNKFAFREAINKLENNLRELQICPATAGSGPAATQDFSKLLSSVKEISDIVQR
# Transcription factor ETV6/Tyrosine-protein kinase ABL1 (Homo sapiens), sequence (P41212 whole entry, looked up): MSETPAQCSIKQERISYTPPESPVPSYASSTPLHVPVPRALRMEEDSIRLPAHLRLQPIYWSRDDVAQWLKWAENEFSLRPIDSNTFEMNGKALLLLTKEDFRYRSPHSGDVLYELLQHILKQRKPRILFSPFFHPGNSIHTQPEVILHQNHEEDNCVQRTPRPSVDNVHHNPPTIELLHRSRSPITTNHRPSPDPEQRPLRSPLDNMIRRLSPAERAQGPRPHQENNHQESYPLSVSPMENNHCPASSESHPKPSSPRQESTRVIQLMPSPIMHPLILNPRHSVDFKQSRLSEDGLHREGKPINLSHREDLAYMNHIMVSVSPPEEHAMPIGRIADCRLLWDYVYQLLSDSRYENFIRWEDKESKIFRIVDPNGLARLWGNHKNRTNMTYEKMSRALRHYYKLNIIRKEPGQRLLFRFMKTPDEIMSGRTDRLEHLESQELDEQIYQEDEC
# KU812 cell line = experiment: Induction of apoptosis in human KU812 cells assessed as increase in cleaved PARP level at 100 nM after 24 hrs by immunoblotting method; type: functional, cell-based
# MEG-01 [23] = experiment: Induction of apoptosis in human MEG01 cells assessed as increase in cleaved PARP level at 100 nM after 48 hrs by immunoblotting method; type: functional, cell-based
# HEL = experiment: Antiproliferative activity against human HEL cells assessed as cell viability after 72 hrs by CellTiter-Glo or CCK-8 assay; type: functional
# [24] = biological target: Tyrosine-protein kinase Lck (Homo sapiens) (UniProt P06239); experiment: Inhibition of partial length human wild type LCK expressed in bacterial expression system assessed as residual activity at 1 uM relative to control
# Tyrosine-protein kinase Lck (Homo sapiens), sequence (P06239 2-509 limits assumed): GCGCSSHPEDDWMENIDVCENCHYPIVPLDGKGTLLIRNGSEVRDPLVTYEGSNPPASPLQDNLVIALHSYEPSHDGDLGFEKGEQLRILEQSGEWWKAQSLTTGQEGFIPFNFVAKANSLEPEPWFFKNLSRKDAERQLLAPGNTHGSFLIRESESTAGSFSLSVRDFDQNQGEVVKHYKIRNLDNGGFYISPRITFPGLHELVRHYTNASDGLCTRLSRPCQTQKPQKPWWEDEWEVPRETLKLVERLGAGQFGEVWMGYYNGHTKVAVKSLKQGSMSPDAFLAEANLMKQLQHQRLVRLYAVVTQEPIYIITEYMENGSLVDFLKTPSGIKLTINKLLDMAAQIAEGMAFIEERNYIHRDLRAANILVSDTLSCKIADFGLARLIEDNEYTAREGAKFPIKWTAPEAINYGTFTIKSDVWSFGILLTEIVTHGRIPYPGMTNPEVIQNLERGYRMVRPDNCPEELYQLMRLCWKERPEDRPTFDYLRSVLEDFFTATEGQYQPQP
# K562 [25] = experiment: Induction of apoptosis in human K562 cells assessed as increase in cleaved PARP level at 100 nM after 48 hrs by immunoblotting method; type: functional, cell-based
# [26] = biological target: Tyrosine-protein kinase ABL1 (Homo sapiens, UniProt P00519); experiment: Inhibition of full length recombinant human ABL1 expressed in Baculovirus expression system; method in brief: as §1
# Tyrosine-protein kinase ABL1, sequence (P00519 whole entry, the tested form may be a part): as the sequence (P00519 whole entry, looked up) above
# [27] = biological target: Bcr/Abl fusion protein (Homo sapiens) (UniProt P00519+P11274); experiment: Inhibition of BCR/ABL autophosphorylation at Y245 site in human MEG01 cells at 300 nM after 1 hr by immunoblotting method; type: cell-based; settings: MEG-01; method in brief: as §3
# [28] = biological target: T1, Proto-oncogene tyrosine-protein kinase Src; experiment: Inhibition of partial length human wild type SRC expressed in bacterial expression system assessed as residual activity at 1 uM relative to control
structure (smiles),measurement,setting,value
CNc1nc(Nc2ccc(C)c(N)c2)ncc1C(=O)Nc1cc(NC(=O)c2cccc(C(F)(F)F)c2)ccc1C,IC50,[1],90 nM
same,Activity,[2],0%
same,TGI,K562 [3],Dose-dependent effect
same,half-life,[4],4.33 h
same,GI50,[5],200 nM
same,Cmax,[6],2400 ng/mL
same,Activity,MEG-01 [7],Active
same,Activity,[8],0.8%
same,bioavailability,[9],24.2%
same,Activity,K562 [10],Active
same,AUC(0-inf),[11],1740 ng·h/mL
same,GI50,[12],980 nM
same,GI50,[13],> 10000 nM
same,MRT inf,[14],3.1 h
same,inhibition,[15],inactive
same,IC50,[16],292 nM
same,inhibition,[17],Active
same,Activity,[18],0%
same,IC50,[19],457 nM
same,Activity,[20],1%
same,Cmax,[21],368 ng/mL
same,GI50,[22],53 nM
same,Activity,KU812 cell line,Active
same,Activity,MEG-01 [23],Active
same,GI50,HEL,> 10000 nM
same,Activity,[24],0.3%
same,Activity,K562 [25],Active
same,IC50,[26],70 nM
same,inhibition,[27],Active
same,Activity,[28],0.5%
